# Measured values from the RNAGym collection of RNA variant scans (doi:10.1002/anie.201605470).
# B1: Osa-1-4 twister ribozyme (parent)
# chain: CCGCCUAACACUGCCAAUGCCGGUCCCAAGCCCGGAUAAAAGUGGAGGGGGCGG
# Variants of: B1
# Experiment: self-cleavage, relative activity (ratio to wild type); higher = more cleavage; co-transcriptional
# Outline: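 In vitro transcription at 37 °C for 2 h allowed the twister ribozyme to cleave itself as it was made. Its 54-nucleotide Oryza sativa template had been synthesised with 97 % wild-type base and 1 % of each other base at the 48 positions downstream of the cleavage site. A template-switching oligonucleotide was used for reverse transcription, followed by PCR amplification and deep sequencing. Whether reads carried upstream sequence set the cleavage status, and relative activity is the fraction cleaved normalised to wild type.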
row,Variant,self-cleavage
1,CCGCCUAACACUGCCAAUGCCGGUUCCAAGCCCGGAUAAUAGUGGAGGGGGCGG,0.13
2,CCGCCUAACACUGCCAAUGCCGGUACCAAGCCCGGAUAAUAGUGGAGGGGGCGG,0.06
3,CCGCCUAACACUGCCAAUGCCGGUGCCAAGCCCGGAUAAUAGUGGAGGGGGCGG,0.05
4,CCGCCUAACACUGCCAAUGCCUGUCCCAAGCCCGGAUAAUAGUGGAGGGGGCGG,0.21
5,CCGCCUAACACUGCCAAUGCCAGUCCCAAGCCCGGAUAAUAGUGGAGGGGGCGG,0.32
6,CCGCCUAACACUGCCAAUGCCCGUCCCAAGCCCGGAUAAUAGUGGAGGGGGCGG,0.06
7,CCGCCUAACACUGCCAAUGCCGAUCCCAAGCCCGGAUAAUAGUGGAGGGGGCGG,0.11
8,CCGCCUAACACUGCCAAUGCCGUUCCCAAGCCCGGAUAAUAGUGGAGGGGGCGG,0.05
9,CCGCCUAACACUGCCAAUGCCGCUCCCAAGCCCGGAUAAUAGUGGAGGGGGCGG,0.04
10,CCGCCUAACACUGCCAAUGCCGGUCCCAAGCUCGGAUAAUAGUGGAGGGGGCGG,0.08
11,CCGCCUAACACUGCCAAUGCCGGUCCCAAGCGCGGAUAAUAGUGGAGGGGGCGG,0.07
12,CCGCCUAACACUGCCAAUGCCGGUCCCAAGCACGGAUAAUAGUGGAGGGGGCGG,0.07
13,CCGCCUAACACUGCCAAUGCCGGUCCCAAGCCCUGAUAAUAGUGGAGGGGGCGG,0.18
14,CCGCCUAACACUGCCAAUGCCGGUCCCAAGCCCAGAUAAUAGUGGAGGGGGCGG,0.23
15,CCGCCUAACACUGCCAAUGCCGGUCCCAAGCCCCGAUAAUAGUGGAGGGGGCGG,0.15
16,CCGCCUAACACUGCCAAUGCCGGUCCCAAGGCCGGAUAAUAGUGGAGGGGGCGG,0.07
17,CCGCCUAACACUGCCAAUGCCGGUCCCAAGACCGGAUAAUAGUGGAGGGGGCGG,0.02
18,CCGCCUAACACUGCCAAUGCCGGUCCCAAGUCCGGAUAAUAGUGGAGGGGGCGG,0.2
19,CCGCCUAACACUGCCAAUGCCGGUCCCAAGCCAGGAUAAUAGUGGAGGGGGCGG,0.07
20,CCGCCUAACACUGCCAAUGCCGGUCCCAAGCCUGGAUAAUAGUGGAGGGGGCGG,0.15
21,CCGCCUAACACUGCCAAUGCCGGUCCCAAGCCGGGAUAAUAGUGGAGGGGGCGG,0.06
22,CCGCCUAACACUGCCAAUGCCGGUCCCAAGCCCGGAUAAUAGUGGAGGCGGCGG,0.05
23,CCGCCUAACACUGCCAAUGCCGGUCCCAAGCCCGGAUAAUAGUGGAGGAGGCGG,0.07
24,CCGCCUAACACUGCCAAUGCCGGUCCCAAGCCCGGAUAAUAGUGGAGGUGGCGG,0.08
25,CCGCCUAACACUGCCAAUGUCGGUCCCAAGCCCGGAUAAUAGUGGAGGGGGCGG,0.81

row,Variant,self-cleavage
1,CCGCCUAACACUGCCAAUGACGGUCCCAAGCCCGGAUAAUAGUGGAGGGGGCGG,0.64
2,CCGCCUAACACUGCCAAUGGCGGUCCCAAGCCCGGAUAAUAGUGGAGGGGGCGG,0.07
3,CCGCCUAACACUGCAAAUGCCGGUCCCAAGCCCGGAUAAUAGUGGAGGGGGCGG,0.11
4,CCGCCUAACACUGCGAAUGCCGGUCCCAAGCCCGGAUAAUAGUGGAGGGGGCGG,0.11
5,CCGCCUAACACUGCUAAUGCCGGUCCCAAGCCCGGAUAAUAGUGGAGGGGGCGG,0.1
6,CCGCCUAACACAGCCAAUGCCGGUCCCAAGCCCGGAUAAUAGUGGAGGGGGCGG,1
7,CCGCCUAACACUGCCAAUGCCGGUCCCAAGCCCGGAUAAUAGUGGAUGGGGCGG,0.09
8,CCGCCUAACACUGCCAAUGCCGGUCCCAAGCCCGGAUAAUAGUGGACGGGGCGG,0.06
9,CCGCCUAACACUGCCAAUGCCGGUCCCAAGCCCGGAUAAUAGUGGAAGGGGCGG,0.09
10,CCGCCUAAAACUGCCAAUGCCGGUCCCAAGCCCGGAUAAUAGUGGAGGGGGCGG,0.09
11,CCGCCUAAUACUGCCAAUGCCGGUCCCAAGCCCGGAUAAUAGUGGAGGGGGCGG,0.2
12,CCGCCUAAGACUGCCAAUGCCGGUCCCAAGCCCGGAUAAUAGUGGAGGGGGCGG,0.17
13,CCGCCUAACACUGCCAAUGCCGGUCCCAAGCCCGGAUAAUAGUGGAGGGGGUGG,0.74
14,CCGCCUAACACUGCCAAUGCCGGUCCCAAGCCCGGAUAAUAGUGGAGGGGGAGG,0.4
15,CCGCCUAACACUGCCAAUGCCGGUCCCAAGCCCGGAUAAUAGUGGAGGGGGGGG,0.46
16,CCGCCUAACACUGCCAAUGCCGGUCCCAAGCCCGGAUAAUAGUAGAGGGGGCGG,0.25
17,CCGCCUAACACUGCCAAUGCCGGUCCCAAGCCCGGAUAAUAGUCGAGGGGGCGG,0.43
18,CCGCCUAACACUGCCAAUGCCGGUCCCAAGCCCGGAUAAUAGUUGAGGGGGCGG,0.26
19,CCGCCUAACACUGCCAAUGCCGGUCCCAAGCCCGGAUAAUAGUGGAGGGGGCCG,0.06
20,CCGCCUAACACUGCCAAUGCCGGUCCCAAGCCCGGAUAAUAGUGGAGGGGGCAG,0.19
21,CCGCCUAACACUGCCAAUGCCGGUCCCAAGCCCGGAUAAUAGUGGAGGGGGCUG,0.11
22,CCGCCUAACACUGCCAAUGCCGGUCCCAAGCCCGGAUAAUAGUGGAGGGCGCGG,0.18
23,CCGCCUAACACUGCCAAUGCCGGUCCCAAGCCCGGAUAAUAGUGGAGGGAGCGG,0.43
24,CCGCCUAACACUGCCAAUGCCGGUCCCAAGCCCGGAUAAUAGUGGAGGGUGCGG,0.34
25,CCGCCUAACACUGCCAAUGCCGGUCCCAAGCCCGGAUAAUAGUGGAGGGGGCGU,0.47

row,Variant,self-cleavage
1,CCGCCUAACACUGCCAAUGCCGGUCCCAAGCCCGGAUAAUAGUGGAGGGGGCGC,0.19
2,CCGCCUAACACUGCCAAUGCCGGUCCCAAGCCCGGAUAAUAGUGGAGGGGGCGA,0.25
3,CCGCCUAACACUGCCAAUGCCGGUCCCAAGCCCGGAUAAUCGUGGAGGGGGCGG,0.87
4,CCGCCUAACACUGCCAAUGCCGGUCCCAAGCCCGGAUAAUGGUGGAGGGGGCGG,0.1
5,CCGCCUAACACUGCCAAUGCCGGUCCCAAGCCCGGAUAAUUGUGGAGGGGGCGG,0.83
6,CCGCCUAACACUGCCAAUGCCGGUCCCAAGCCCGAAUAAUAGUGGAGGGGGCGG,0.58
7,CCGCCUAACACUGCCAAUGCCGGUCCCAAGCCCGUAUAAUAGUGGAGGGGGCGG,0.41
8,CCGCCUAACACUGCCAAUGCCGGUCCCAAGCCCGCAUAAUAGUGGAGGGGGCGG,0.09
9,CCGCCUAACACUGCCAAUCCCGGUCCCAAGCCCGGAUAAUAGUGGAGGGGGCGG,0.04
10,CCGCCUAACACUGCCAAUUCCGGUCCCAAGCCCGGAUAAUAGUGGAGGGGGCGG,0.08
11,CCGCCUAACACUGCCAAUACCGGUCCCAAGCCCGGAUAAUAGUGGAGGGGGCGG,0.17
12,CCGCCUAACACUGCCAAUGCUGGUCCCAAGCCCGGAUAAUAGUGGAGGGGGCGG,0.59
13,CCGCCUAACACUGCCAAUGCGGGUCCCAAGCCCGGAUAAUAGUGGAGGGGGCGG,0.05
14,CCGCCUAACACUGCCAAUGCAGGUCCCAAGCCCGGAUAAUAGUGGAGGGGGCGG,0.15
15,CCGCCUAACACUGCCAAUGCCGGUCCAAAGCCCGGAUAAUAGUGGAGGGGGCGG,0.09
16,CCGCCUAACACUGCCAAUGCCGGUCCGAAGCCCGGAUAAUAGUGGAGGGGGCGG,0.06
17,CCGCCUAACACUGCCAAUGCCGGUCCUAAGCCCGGAUAAUAGUGGAGGGGGCGG,0.1
18,CCGCCUAACACUGCCAAUGCCGGUCCCAAGCCCGGAUAAUAGUGGAGCGGGCGG,0.05
19,CCGCCUAACACUGCCAAUGCCGGUCCCAAGCCCGGAUAAUAGUGGAGAGGGCGG,0.06
20,CCGCCUAACACUGCCAAUGCCGGUCCCAAGCCCGGAUAAUAGUGGAGUGGGCGG,0.04
21,CCGCCUAACACUACCAAUGCCGGUCCCAAGCCCGGAUAAUAGUGGAGGGGGCGG,0.06
22,CCGCCUAACACUUCCAAUGCCGGUCCCAAGCCCGGAUAAUAGUGGAGGGGGCGG,0.01
23,CCGCCUAACACUCCCAAUGCCGGUCCCAAGCCCGGAUAAUAGUGGAGGGGGCGG,0.02
24,CCGCCUAACACUGCCAAUGCCGGUCCCAAGCCCGGAUAAUAUUGGAGGGGGCGG,0.06
25,CCGCCUAACACUGCCAAUGCCGGUCCCAAGCCCGGAUAAUACUGGAGGGGGCGG,0.11

row,Variant,self-cleavage
1,CCGCCUAACACUGCCAAUGCCGGUCCCAAGCCCGGAUAAUAAUGGAGGGGGCGG,0.1
2,CCGCCUAACAUUGCCAAUGCCGGUCCCAAGCCCGGAUAAUAGUGGAGGGGGCGG,0.33
3,CCGCCUAACAGUGCCAAUGCCGGUCCCAAGCCCGGAUAAUAGUGGAGGGGGCGG,0.06
4,CCGCCUAACAAUGCCAAUGCCGGUCCCAAGCCCGGAUAAUAGUGGAGGGGGCGG,0.1
5,CCGCCUAACACUGACAAUGCCGGUCCCAAGCCCGGAUAAUAGUGGAGGGGGCGG,0.15
6,CCGCCUAACACUGUCAAUGCCGGUCCCAAGCCCGGAUAAUAGUGGAGGGGGCGG,0.11
7,CCGCCUAACACUGGCAAUGCCGGUCCCAAGCCCGGAUAAUAGUGGAGGGGGCGG,0.13
8,CCGCCUAACACUGCCAAUGCCGGUCACAAGCCCGGAUAAUAGUGGAGGGGGCGG,0.05
9,CCGCCUAACACUGCCAAUGCCGGUCUCAAGCCCGGAUAAUAGUGGAGGGGGCGG,0.14
10,CCGCCUAACACUGCCAAUGCCGGUCGCAAGCCCGGAUAAUAGUGGAGGGGGCGG,0.08
11,CCGCCUAACACUGCCAAUGCCGGUCCCAAGCCCGGAUAAUAGUGGAGGGGCCGG,0.06
12,CCGCCUAACACUGCCAAUGCCGGUCCCAAGCCCGGAUAAUAGUGGAGGGGACGG,0.18
13,CCGCCUAACACUGCCAAUGCCGGUCCCAAGCCCGGAUAAUAGUGGAGGGGUCGG,0.1
14,CCGCCUAACACUGCCAAUGCCGGUCCCAAGCCCGGAUAAUAGUGCAGGGGGCGG,0.06
15,CCGCCUAACACUGCCAAUGCCGGUCCCAAGCCCGGAUAAUAGUGUAGGGGGCGG,0.07
16,CCGCCUAACACUGCCAAUGCCGGUCCCAAGCCCGGAUAAUAGUGAAGGGGGCGG,0.07
17,CCGCCUAACACUGCCAAUGCCGGUCCCAAACCCGGAUAAUAGUGGAGGGGGCGG,0.03
18,CCGCCUAACACUGCCAAUGCCGGUCCCAAUCCCGGAUAAUAGUGGAGGGGGCGG,0.03
19,CCGCCUAACACUGCCAAUGCCGGUCCCAACCCCGGAUAAUAGUGGAGGGGGCGG,0.04
20,CCGCCUAACACUGCCAAUGCCGGUCCCAAGCCCGGAUAAUAGUGGGGGGGGCGG,0.05
21,CCGCCUAACACUGCCAAUGCCGGUCCCAAGCCCGGAUAAUAGUGGCGGGGGCGG,0.05
22,CCGCCUAACACUGCCAAUGCCGGUCCCAAGCCCGGAUAAUAGUGGUGGGGGCGG,0.07
